Reference: ChEMBL document CHEMBL1681709, “Structure-activity relationship studies on 1-(5-carboxyindol-1-yl)-propan-2-one inhibitors of human cytosolic phospholipase A2α: variation of the activated ketone moiety” (Bioorg Med Chem Lett, 2011)
Active and inactive are the calls of the source. The calls are words filed in the database; no cut-off is given here.

Legend:
Homo sapiens = species on record: Homo sapiens; experiment: Inhibition of human platelet cytosolic phospholipase A2alpha at 10 uM
Outline: (§1)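 cPLA2α isolated from human platelets. Reactions were stopped after 60 min with acetonitrile/methanol/0.1 M aqueous EDTA-Na2 containing 4-undecyloxybenzoic acid as internal standard and NDGA as oxygen scavenger. Released arachidonic acid was cleaned up by solid-phase extraction and quantified by RP-HPLC with UV detection at 200 nm. Results are IC50 or % inhibition at 10 μM, as means of at least two independent determinations.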

[1] = Inhibition of human platelet cytosolic phospholipase A2alpha; outline: as §1

Row | SMILES | inhibition (Homo sapiens) | IC50 [1]
1 | CCCCCCCCc1ccc(OC/C(Cn2ccc3cc(C(=O)O)ccc32)=N/O)cc1 | 42% | > 10 µM
2 | CCCCCCCCc1ccc(OC/C(Cn2ccc3cc(C(=O)O)ccc32)=N\O)cc1 | 32% | > 10 µM
3 | CCCCCCCCc1ccc(OCC(Cn2ccc3cc(C(=O)O)ccc32)=NOC)cc1 (mixture of isomers) | 22% | > 10 µM
4 | CCCCCCCCc1ccc(OCC(Cn2ccc3cc(C(=O)O)ccc32)OC(=O)c2ccccc2)cc1 (racemic) | 18% | > 10 µM
5 | CCCCCCCCc1ccc(OCC(Cn2ccc3cc(C(=O)O)ccc32)OS(C)(=O)=O)cc1 (racemic) | 16% | > 10 µM
6 | CCCCCCCCc1ccc(OCC(Cn2ccc3cc(C(=O)O)ccc32)N=[N+]=[N-])cc1 (racemic) | – | 4.3 µM
7 | CCCCCCCCc1ccc(OCC(N)Cn2ccc3cc(C(=O)O)ccc32)cc1 (racemic) | 37% | > 10 µM
8 | CCCCCCCCc1ccc(OCC(Cn2ccc3cc(C(=O)O)ccc32)NC(=O)OC)cc1 (racemic) | 21% | > 10 µM
9 | CCCCCCCCc1ccc(OCC(Cn2ccc3cc(C(=O)O)ccc32)NC(=O)Oc2ccccc2)cc1 (racemic) | – | 4.6 µM
10 | CCCCCCCCc1ccc(OCC(Cn2ccc3cc(C(=O)O)ccc32)NC(=O)Oc2ccc(F)cc2)cc1 (racemic) | – | 1.7 µM
11 | CCCCCCCCc1ccc(OCC(Cn2ccc3cc(C(=O)O)ccc32)NC(=O)Oc2ccc(Cl)cc2)cc1 (racemic) | 28% | > 10 µM
12 | CCCCCCCCc1ccc(OCC(Cn2ccc3cc(C(=O)O)ccc32)NC(=O)Oc2ccc(OC)cc2)cc1 (racemic) | 23% | > 10 µM
13 | CCCCCCCCc1ccc(OCC(Cn2ccc3cc(C(=O)O)ccc32)NC(=O)Oc2cccc(F)c2)cc1 (racemic) | – | 5.1 µM
14 | CCCCCCCCc1ccc(OCC(Cn2ccc3cc(C(=O)O)ccc32)NC(=O)Nc2ccccc2)cc1 (racemic) | inactive | –
15 | CCCCCCCCc1ccc(OCC(Cn2ccc3cc(C(=O)O)ccc32)NC(=O)Oc2ccccc2Cl)cc1 (racemic) | inactive | –
16 | CCCCCCCCc1ccc(OCC(Cn2ccc3cc(C(=O)O)ccc32)NC(=O)Oc2ccccc2F)cc1 (racemic) | inactive | –
17 | CCCCCCCCc1ccc(OCC(Cn2ccc3cc(C(=O)O)ccc32)NC(=O)Oc2ccccc2OC)cc1 (racemic) | inactive | –
18 | CCCCCCCCc1ccc(OCC(Cn2ccc3cc(C(=O)O)ccc32)NC(=O)c2ccccc2)cc1 (racemic) | inactive | –
19 | CCCCCCCCc1ccc(OCC(Cn2ccc3cc(C(=O)O)ccc32)NC(C)=O)cc1 (racemic) | inactive | –
20 | CCCCCCCCc1ccc(OCC(Cn2ccc3cc(C(=O)O)ccc32)OC(=O)Nc2ccccc2)cc1 (racemic) | inactive | –
21 | CCCCCCCCc1ccc(OCC(Cn2ccc3cc(C(=O)O)ccc32)OC(C)=O)cc1 (racemic) | inactive | –
22 | CCCCC/C=C\C/C=C\C/C=C\C/C=C\CCCC(=O)C(F)(F)F [ARACHIDONYL TRIFLUOROMETHYLKETONE] | – | 2.3 µM
